Calls of active or inactive are those of the source. Cut-off read from the data, not from the text of the source, unless noted: active = inhibition above about 31%; inactive = the rest.

Experiment [1] is described as follows: HUVEC growth inhibition – cell-based, human, primary screen (AID 575;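 active = viability at or below 30% in both replicate assays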;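 note: 100% = median of untreated cell wells with 0.1% DMSO on each plate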). Conditions: HUVEC proliferation, CellTiter-Glo luminescence, 72 h; at 10 µM; stronger effect = lower value. Summed up: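 Timing: 72 h treatment at 37 °C; material: HUVEC primary cells; technique: CellTiter-Glo luminescence measuring cellular ATP; controls: vehicle and MePR control wells; measure: percent of median DMSO-control luminescence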
A general note: In ATP-based viability assays light output follows the ATP content of the culture.

Experiment [2] in a line: H69AR cell proliferation blockers – human, duplicate replicates, primary screen (AID 580;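 active = viability at or under a set limit in both replicates, limit being median viability minus 3 SD, cut at about 48% in these data, passing the limit was not always enough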;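 note: 100% = mean luminescence of untreated wells and 0% = no signal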). Particulars: H69AR lung tumor cells viability, ATP luminescence, 72 h; at 10 µM; stronger effect = lower value.
A short description of experiment [3]: MRP1 drug-resistance reversers in H69AR cells – cell-based, doxorubicin co-treatment, pilot screen (AID 601;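 active = viability loss from added drug above about 55%, and viability with drug at most 40%, in both replicates, limit read from the data, passing the limit was not always enough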). Conditions: CellTiter-Glo, 72 h, at 10 µM; for differential viability (reversal): stronger effect = higher value.
A short description of experiment [4]: yeast transport mutant growth inhibition pilot in 384-well plates, post-Golgi transport modulator project (AID 636). Particulars: absorbance 615 nm, about 18 h, stronger effect = higher value.
The nature of experiment [5]: growth suppression of yeast trafficking mutant, preliminary HTS, modulators of trafficking downstream of Golgi apparatus project, 1536-format plate, OD 615 nm (AID 637; in the data active = inhibition above about 30%). Conditions: yeast transport mutant growth, absorbance 615 nm, 18 h; stronger effect = higher value.
Setting [6] is: H69AR cells + 2 uM doxorubicin, measured here: viability with 2 uM doxorubicin, stronger effect = lower value.
Where [7] appears, read: H69AR cells, compound alone cytotoxicity.

As usually defined, the viability is a read-out of living cells in per cent, often relative to untreated cells. The inhibition is the relative decrease from the control value, in per cent. On to `CN1CCN(c2nc(-c3ccncc3)nc3ccccc23)CC1`, for which the viability is 78.3% (inactive) in experiment [1], 78.3% (inactive) in experiment [2], 28.8% in experiment [3] (setting [6]) and 78.3% in experiment [3] (setting [7]). Also, the differential viability (reversal) in experiment [3] (H69AR cells + 2 uM doxorubicin) was 49.5% (inactive). Moreover, the inhibition in experiment [4] is -5.47% (inactive); in experiment [5], 1.75% (inactive).

Turning to `COC(=O)C1(C(=O)OC)Sc2ccccc2C1=O`, the viability in experiment [1] was 87.2% (inactive); in experiment [2] it was 101% (inactive); in experiment [3] (setting [6]), 90.8%; in experiment [3] (setting [7]), 101%. Moreover, in experiment [3] (H69AR cells + 2 uM doxorubicin), the differential viability (reversal) was 10.6% (inactive). Moreover, the results for the inhibition in experiment [4] and in experiment [5] were -3.9% (inactive) and 3.33% (inactive), respectively.

Regarding `CC(=O)N1CCN(S(=O)(=O)c2ccc(S(=O)(=O)NCC(C)C)cc2)CC1`, the viability in experiment [1] is 111% (inactive); in experiment [2], 88.5% (inactive); in experiment [3] (setting [6]) it was 86.4%; in experiment [3] (setting [7]) it was 88.5%. Also, the differential viability (reversal) in experiment [3] (H69AR cells + 2 uM doxorubicin) is 2.16% (inactive). Also, the results for the inhibition in experiment [4] and in experiment [5] were -5.73% (inactive) and 0.16% (inactive), respectively.

Consider `O=C1CCCc2c1nn(-c1ccccc1)[n+]2[O-]`, for which the viability is 110% (inactive) in experiment [1], 98.1% (inactive) in experiment [2], 96.5% in experiment [3] (setting [6]) and 98.1% in experiment [3] (setting [7]). Also, the differential viability (reversal) in experiment [3] (H69AR cells + 2 uM doxorubicin) was 1.57% (inactive). For the same molecule, the inhibition is -5.33% (inactive) in experiment [4] and -5.4% (inactive) in experiment [5].

Consider `CC1CCN(C(=O)CSc2nnc(-c3cccnc3)n2C2CCCCC2)CC1`, for which the viability in experiment [1] was 112% (inactive); in experiment [2], 97.5% (inactive); in experiment [3] (setting [6]), 101%; in experiment [3] (setting [7]), 97.5%. Also, the differential viability (reversal) in experiment [3] (H69AR cells + 2 uM doxorubicin) is -3.36% (inactive). In addition, the inhibition was -2.76% (inactive) in experiment [4] and 0.16% (inactive) in experiment [5].

Take `Cc1ccc(C)c(C(=O)NC2CC(C)(C)NC(C)(C)C2)c1`: the viability in experiment [1] is 98.5% (inactive); in experiment [2], 86.7% (inactive); in experiment [3] (setting [6]) it was 87.3%; in experiment [3] (setting [7]), 86.7%. Also, the differential viability (reversal) in experiment [3] (H69AR cells + 2 uM doxorubicin) was -0.525% (inactive). The results for the inhibition in experiment [4] and in experiment [5] were -5.71% (inactive) and -6.98% (inactive), respectively.

Regarding `O=C(NCc1nc2ccccc2[nH]1)c1ccco1`, the viability in experiment [1] is 106% (inactive); in experiment [2], 90.7% (inactive); in experiment [3] (setting [6]), 83.7%; in experiment [3] (setting [7]), 90.7%. In experiment [3] (H69AR cells + 2 uM doxorubicin), the differential viability (reversal) is 7.09% (inactive). Moreover, the inhibition is -4.13% (inactive) in experiment [4] and -1.9% (inactive) in experiment [5].

In the case of `COCCCNC(=O)CC(NS(=O)(=O)c1ccc(Cl)cc1)c1ccco1` (stereo not given), the viability in experiment [1] is 106% (inactive); in experiment [2], 87.5% (inactive); in experiment [3] (setting [6]) it was 84.6%; in experiment [3] (setting [7]), 87.5%. Further, in experiment [3] (H69AR cells + 2 uM doxorubicin), the differential viability (reversal) was 2.94% (inactive). For the same molecule, the inhibition in experiment [4] is -0.91% (inactive); in experiment [5] it was -3.02% (inactive).

On to `CCc1nnc(NC(=O)CCC(=O)Nc2ccccc2)s1`, for which the viability is 94.8% (inactive) in experiment [1], 90% (inactive) in experiment [2], 92.9% in experiment [3] (setting [6]) and 90% in experiment [3] (setting [7]). The differential viability (reversal) in experiment [3] (H69AR cells + 2 uM doxorubicin) is -2.88% (inactive). Moreover, the inhibition in experiment [4] was -4.27% (inactive); in experiment [5], 5.71% (inactive).

Consider `COc1ccc(-n2c(N)c(C(=O)NCc3ccco3)c3nc4ccccc4nc32)c(OC)c1`, for which the viability in experiment [1] is 61.8% (inactive); in experiment [2], 11% (active); in experiment [3] (setting [6]) it was 12.4%; in experiment [3] (setting [7]) it was 11%. For the same molecule, the differential viability (reversal) in experiment [3] (H69AR cells + 2 uM doxorubicin) is -1.38% (inactive). The inhibition was -0.8% (inactive) in experiment [4] and -0.16% (inactive) in experiment [5].

In the case of `O=C(Nc1ccc2c(c1)C(=O)N(C1CCCCC1)C2=O)C1CCCO1` (stereo not given), the viability in experiment [1] is 90.8% (inactive); in experiment [2], 90.9% (inactive); in experiment [3] (setting [6]), 92.6%; in experiment [3] (setting [7]), 90.9%. Further, the differential viability (reversal) in experiment [3] (H69AR cells + 2 uM doxorubicin) was -1.69% (inactive). Besides, the inhibition is -3.33% (inactive) in experiment [4] and -0.63% (inactive) in experiment [5].

`CCc1c(C(=O)Nc2cc(C)ccc2OC)[nH]c(C)c1C(C)=O`: the viability in experiment [1] was 45.3% (inactive); in experiment [2], 82% (inactive); in experiment [3] (setting [6]) it was 83.5%; in experiment [3] (setting [7]), 82%. In experiment [3] (H69AR cells + 2 uM doxorubicin), the differential viability (reversal) is -1.42% (inactive). Moreover, the inhibition in experiment [4] is -2.8% (inactive); in experiment [5], 14.3% (inactive).

With `O=C(CN1C(=O)COc2ccccc21)NCCCN1CCN(Cc2ccccc2)CC1`, the viability in experiment [1] was 98.5% (inactive); in experiment [2] it was 87.3% (inactive); in experiment [3] (setting [6]), 85%; in experiment [3] (setting [7]) it was 87.3%. Besides, the differential viability (reversal) in experiment [3] (H69AR cells + 2 uM doxorubicin) was 2.35% (inactive). In addition, the inhibition in experiment [4] is 3.51% (inactive); in experiment [5], 22.4% (inactive).

Take `O=C(O)c1ccc(-n2nnnc2Oc2ccccc2C(=O)N2CCOCC2)cc1`: the viability in experiment [1] was 108% (inactive); in experiment [2], 102% (inactive); in experiment [3] (setting [6]) it was 85.7%; in experiment [3] (setting [7]), 102%. For the same molecule, the differential viability (reversal) in experiment [3] (H69AR cells + 2 uM doxorubicin) is 16.1% (inactive). Further, the inhibition is -1.97% (inactive) in experiment [4] and -2.7% (inactive) in experiment [5].

For the molecule `CCn1c(SCC(=O)NCCc2ccc(Cl)cc2)nnc1-c1cccs1`, the viability in experiment [1] was 87.7% (inactive); in experiment [2], 98.9% (inactive); in experiment [3] (setting [6]) it was 94.3%; in experiment [3] (setting [7]) it was 98.9%. In experiment [3] (H69AR cells + 2 uM doxorubicin), the differential viability (reversal) is 4.62% (inactive). Besides, the inhibition in experiment [4] was 4.03% (inactive); in experiment [5], 3.17% (inactive).

As for `CCCN(CCC)CCCNS(=O)(=O)c1ccc2c(c1)oc(=O)n2C`, the viability in experiment [1] is 92.2% (inactive); in experiment [2] it was 94.7% (inactive); in experiment [3] (setting [6]) it was 93.8%; in experiment [3] (setting [7]), 94.7%. The differential viability (reversal) in experiment [3] (H69AR cells + 2 uM doxorubicin) is 0.825% (inactive). Also, the inhibition in experiment [4] is -4.4% (inactive); in experiment [5], -4.44% (inactive).

For `N#CCSCC(=O)Nc1ccc(F)cc1`, the viability in experiment [1] is 91.7% (inactive); in experiment [2] it was 93.1% (inactive); in experiment [3] (setting [6]) it was 83.6%; in experiment [3] (setting [7]), 93.1%. Moreover, in experiment [3] (H69AR cells + 2 uM doxorubicin), the differential viability (reversal) is 9.54% (inactive). For the same molecule, the figures for the inhibition in experiment [4] and in experiment [5] were -3.68% (inactive) and 0% (inactive), respectively.

Consider `Cc1nc2ccccc2c(=O)n1NC(=O)c1ccc(F)cc1Cl`, for which the viability in experiment [1] is 103% (inactive); in experiment [2], 94.2% (inactive); in experiment [3] (setting [6]) it was 98.4%; in experiment [3] (setting [7]) it was 94.2%. Besides, the differential viability (reversal) in experiment [3] (H69AR cells + 2 uM doxorubicin) is -4.19% (inactive). The inhibition was -4.34% (inactive) in experiment [4] and 2.22% (inactive) in experiment [5].

Regarding `O=C(CCCN1C(=O)c2ccccc2C1=O)NCc1cccnc1`, the viability in experiment [1] is 95.9% (inactive); in experiment [2], 94.2% (inactive); in experiment [3] (setting [6]), 91.3%; in experiment [3] (setting [7]), 94.2%. For the same molecule, the differential viability (reversal) in experiment [3] (H69AR cells + 2 uM doxorubicin) was 2.95% (inactive). Besides, the results for the inhibition in experiment [4] and in experiment [5] were -2.13% (inactive) and -3.49% (inactive), respectively.

With `COc1ccc(C2(C(=O)Nc3cc(C)on3)CCOCC2)cc1`, the viability in experiment [1] was 98% (inactive); in experiment [2], 88.1% (inactive); in experiment [3] (setting [6]), 86.9%; in experiment [3] (setting [7]), 88.1%. Moreover, the differential viability (reversal) in experiment [3] (H69AR cells + 2 uM doxorubicin) is 1.2% (inactive). Besides, the inhibition in experiment [4] was -5.87% (inactive); in experiment [5] it was 10.8% (inactive).

Values taken from PubChem BioAssay.
